pIC50: −log10 of the molar value. Active and inactive are the calls of the source. The calls are words filed in the database; no cut-off is given here.
Tests used:
RT-112 = assay: Antitumor activity against human RT112 cells xenografted in athymic nude mouse assessed as tumor growth inhibition at 10 mg/kg, po administered for 12 days; assay type: functional, organism-based; set-up: dose 10 mg/kg
How it was run: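 Female HsdNpa:Athymic Nude-nu mice received RT112/luc1 cells (luciferase retroviral line; about 1–2×10^5 cells) into the bladder lumen. Oral treatment started 14 days after inoculation: suspension in PEG300/D5W (2:1) at 10 or 30 mg/kg/qd for 12 days. Tumor burden was measured by IVIS bioluminescence 10 min after iv D-luciferin. T/C was computed from change in light emission; ANOVA with Dunnett's test.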

[1] = Inhibition of LCK-B-mediated proliferation of mouse BAF3 cells transformed with Tel-kinase construct; assay type: cell-based
How it was run: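 Murine BaF3 cells made IL-3-independent by a Tel-kinase fusion were grown in RPMI-1640 with 10% FBS. Cells were seeded at 4250 per well with DMSO-diluted compound and incubated 48 h at 37 °C. Viability was read by Bright-Glo luminescence.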

Tumour = assay: Dose normalized AUC in tumor of RT112/luc1 cells implanted athymic nude mouse at 5 mg/kg, iv by LC/MS/MS analysis; assay type: ADME, organism-based, Neoplasm; set-up: dose 5 mg/kg, route intravenous; conditions: in vivo
How it was run: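 Female athymic nude mice carried subcutaneous RT112/luc1 tumors (5×10^6 cells, 50% Matrigel; about 300–400 mm3). Dosing was either 5 mg/kg iv by tail vein in NMP/PEG200 (1:9) or 20 mg/kg oral suspension in PEG300/D5W (2:1). Groups of mice (n = 4) were sacrificed at 0.083–24 h. Plasma and tumor levels were measured by LC-MS/MS (LOQ 5 ng/mL, 10 ng/g).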

[2] = Volume of distribution at steady state in Wistar rat at 5 mg/kg, iv by LC-MS/MS analysis; assay type: ADME, organism-based; set-up: dose 5 mg/kg, route intravenous; conditions: in vivo, read-out: Vdss
How it was run: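 Female Wistar rats received 5 mg/kg iv into the femoral vein in NMP/PEG200 (1:9), or the monophosphate salt orally at 10 mg/kg (free base) in acetate buffer pH 4.6/PEG300. Serial sublingual plasma samples were taken from 0.083 to 24 h.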

Cytochrome P450 2C19 = Cytochrome P450 2C19 (Homo sapiens, UniProt P33261); assay: Inhibition of CYP2C19 using CEC as substrate; assay type: ADME
Sequence of Cytochrome P450 2C19 (P33261 whole entry, canonical isoform): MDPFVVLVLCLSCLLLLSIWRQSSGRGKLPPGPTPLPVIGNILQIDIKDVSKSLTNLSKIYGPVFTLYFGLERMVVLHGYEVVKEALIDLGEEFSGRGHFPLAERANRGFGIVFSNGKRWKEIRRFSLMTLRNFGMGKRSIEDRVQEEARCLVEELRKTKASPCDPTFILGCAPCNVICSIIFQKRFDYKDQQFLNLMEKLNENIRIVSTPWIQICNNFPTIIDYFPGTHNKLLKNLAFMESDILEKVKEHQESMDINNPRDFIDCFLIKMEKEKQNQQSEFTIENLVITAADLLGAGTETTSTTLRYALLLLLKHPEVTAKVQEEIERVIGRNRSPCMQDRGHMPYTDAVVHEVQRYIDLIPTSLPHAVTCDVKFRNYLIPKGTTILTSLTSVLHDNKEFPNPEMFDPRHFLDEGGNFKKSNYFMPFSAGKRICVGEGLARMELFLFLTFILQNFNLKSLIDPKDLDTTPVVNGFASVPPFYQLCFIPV
How it was run: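 Human CYP450 inhibition was measured with isoform-specific fluorogenic probe substrates: CEC for 1A2 and 2C19, MFC for 2C9, AMMC for 2D6. Incubation was at 37 °C with an NADPH-regenerating system in 384-well format. Metabolite was quantified by fluorescence, and IC50 was obtained by curve fitting.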

[3] = target: Insulin-like growth factor 1 receptor (Homo sapiens, UniProt P08069); assay: Inhibition of recombinant IGF1R
Sequence of Insulin-like growth factor 1 receptor (P08069 31-736 limits assumed): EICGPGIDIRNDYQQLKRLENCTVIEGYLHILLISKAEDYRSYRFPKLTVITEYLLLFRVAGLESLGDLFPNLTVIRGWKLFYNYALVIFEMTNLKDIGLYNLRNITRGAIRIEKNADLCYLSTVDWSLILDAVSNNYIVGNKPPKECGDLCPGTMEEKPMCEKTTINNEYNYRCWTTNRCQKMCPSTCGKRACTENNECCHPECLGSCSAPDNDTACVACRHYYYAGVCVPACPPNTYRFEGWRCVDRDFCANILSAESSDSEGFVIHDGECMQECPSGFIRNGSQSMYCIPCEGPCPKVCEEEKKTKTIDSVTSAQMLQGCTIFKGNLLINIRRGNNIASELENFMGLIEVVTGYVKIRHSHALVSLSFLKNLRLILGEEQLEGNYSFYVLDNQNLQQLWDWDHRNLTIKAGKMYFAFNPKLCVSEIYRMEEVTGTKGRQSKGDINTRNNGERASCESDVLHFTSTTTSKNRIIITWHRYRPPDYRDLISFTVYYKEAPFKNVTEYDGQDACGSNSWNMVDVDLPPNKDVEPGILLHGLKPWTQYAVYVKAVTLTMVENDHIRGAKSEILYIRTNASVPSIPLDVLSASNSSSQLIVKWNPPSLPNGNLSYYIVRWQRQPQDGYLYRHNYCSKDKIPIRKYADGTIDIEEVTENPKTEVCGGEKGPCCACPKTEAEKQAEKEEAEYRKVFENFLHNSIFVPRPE
Sequence of Insulin-like growth factor 1 receptor (P08069 741-1367 limits assumed): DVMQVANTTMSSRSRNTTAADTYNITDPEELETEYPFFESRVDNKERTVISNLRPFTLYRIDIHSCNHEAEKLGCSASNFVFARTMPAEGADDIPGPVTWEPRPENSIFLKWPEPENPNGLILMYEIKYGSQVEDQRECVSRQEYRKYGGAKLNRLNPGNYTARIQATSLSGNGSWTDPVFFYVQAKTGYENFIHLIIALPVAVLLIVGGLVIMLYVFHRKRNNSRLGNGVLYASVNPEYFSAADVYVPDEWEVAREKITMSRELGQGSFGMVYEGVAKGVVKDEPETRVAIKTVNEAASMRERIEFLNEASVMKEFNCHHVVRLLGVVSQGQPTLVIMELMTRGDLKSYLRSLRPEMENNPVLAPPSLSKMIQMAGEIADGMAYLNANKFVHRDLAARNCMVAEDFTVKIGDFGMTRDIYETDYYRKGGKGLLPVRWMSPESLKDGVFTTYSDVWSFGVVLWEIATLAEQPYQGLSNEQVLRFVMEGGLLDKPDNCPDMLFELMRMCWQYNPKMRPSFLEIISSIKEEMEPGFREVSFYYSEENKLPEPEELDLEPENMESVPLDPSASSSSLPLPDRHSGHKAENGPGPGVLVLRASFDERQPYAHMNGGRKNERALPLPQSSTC
How it was run: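 Purified recombinant kinases under optimized conditions with peptide substrates. ATP was set at each kinase's Km. Phosphorylation was read by microfluidic mobility-shift separation of substrate and product; IC50 determined.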

J82 = assay: Antiproliferative activity against human J82 cells after 72 hrs; assay type: functional, cell-based; conditions: J82, 72 h
How it was run: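 Bladder cancer lines from ATCC or DSMZ were seeded in 96-well plates (RT4, RT112 at 8500 cells/well; others at 5000 cells/well) in growth medium. Compound dilutions or DMSO were added 24 h later and incubated 72 h. Cells were fixed with glutaraldehyde, stained with 0.05% methylene blue and eluted with 3% HCl, then OD650 nm was read.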

- AUC/dose (Tumour): 4.8 nmol·h/g
- Vd [2]: 9.6 L/kg
- pIC50 (Cytochrome P450 2C19): < 5.00
- pIC50 [3]: < 5.00
Structure (SMILES): CCN1CCN(c2ccc(Nc3cc(N(C)C(=O)Nc4c(Cl)c(OC)cc(OC)c4Cl)ncn3)cc2)CC1.O=P(O)(O)O [INFIGRATINIB PHOSPHATE]
- inhibition (RT-112): Active
- pIC50 [1]: 5.61
- pIC50 (J82): < 5.52
